Test results reported in ChEMBL document CHEMBL1141355, “Triterpene, antioxidant, and antimicrobial compounds from Melissa officinalis” (J Nat Prod, 2007).
Values after ≈ are worked out from the molar mass of the structure shown.

Experiments:
Assay type in all cases: functional
[1] = Antioxidant activity assessed as DPPH reducing activity
How it was run: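 DPPH radical (0.025 g/L in MeOH, prepared daily) mixed with sample in MeOH, maximum concentration 200 µg/mL; vehicle control. Absorbance read at 515 nm after 10 min. Remaining DPPH calculated from a calibration curve. α-Tocopherol served as positive control. Run in triplicate; EC50 obtained by the Litchfield and Wilcoxon method.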

[2] = tested on: Staphylococcus aureus; experiment: Antibacterial activity against Staphylococcus aureus ATCC 6538 after 24 hrs by broth microdilution assay
How it was run: (§1)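 Broth microdilution in Triptone, in duplicate, per NCCLS. Samples dissolved in DMSO, then diluted in Triptone; final concentrations 2 to 0.0078 mg/mL for the pure compound and 16 to 0.031 mg/mL for extracts. Inoculum 10^5 CFU/mL. Incubation 24 h at 37 °C, read visually from below. MIC taken as the lowest concentration inhibiting growth. Controls: growth without sample, and DMSO blank.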

[3] = tested on: Staphylococcus epidermidis; experiment: Antibacterial activity against Staphylococcus epidermidis ATCC 12228 after 24 hrs by broth microdilution assay; how it was run: as §1
[4] = tested on: Pseudomonas aeruginosa; experiment: Antibacterial activity against Pseudomonas aeruginosa ATCC 9027 after 24 hrs by broth microdilution assay; how it was run: as §1
[5] = tested on: Escherichia coli; experiment: Antibacterial activity against Escherichia coli ATCC 8739 after 24 hrs by broth microdilution assay; how it was run: as §1
[6] = tested on: Candida albicans; experiment: Antifungal activity against Candida albicans ATCC 10231 after 24 hrs by broth microdilution assay
How it was run: (§2)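 ATCC strain in 96-well broth microdilution, run in duplicate following NCCLS guidance. Samples were dissolved in DMSO, then diluted in Triptone as serial dilutions: final 16 to 0.031 mg/mL for extracts, 2 to 0.0078 mg/mL for the pure compound. Inoculum suspension was 10^5 CFU/mL. Growth-control and DMSO blank wells were included. Plates were incubated 24 h at 37 °C. MIC is the lowest concentration inhibiting visible growth.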

[7] = tested on: Aspergillus niger; experiment: Antifungal activity against Aspergillus niger ATCC 16404 after 24 hrs by broth microdilution assay; conditions: ATCC 16404, 24 h; how it was run: as §1
[8] = tested on: Bacillus spizizenii; experiment: Antibacterial activity against Bacillus subtilis subsp. […] after 24 hrs by broth microdilution assay; how it was run: as §2

## Cc1c(C)c2c(c(C)c1O)CC[C@@](C)(CCC[C@H](C)CCC[C@H](C)CCCC(C)C)O2 [ALPHA-TOCOPHEROL]
[1]
  EC50: 10.1 µg/mL (≈ 23.4 µM)

## O=C(/C=C/c1ccc(O)c(O)c1)O[C@H](Cc1ccc(O)c(O)c1)C(=O)O [ROSMARINIC ACID]
[1]
  EC50: 3.1 µg/mL (≈ 8.6 µM)
[2]; ATCC 6538, 24 h
  MIC: 120 µg/mL (≈ 333 µM)
[2]; ATCC 6538, 48 h, in the assay text read “48 hrs” for “24 hrs”
  MBC: 120 µg/mL (≈ 333 µM)
[3]; ATCC 12228, 24 h
  MIC: 120 µg/mL (≈ 333 µM)
[3]; ATCC 12228, 48 h, in the assay text read “48 hrs” for “24 hrs”
  MBC: 120 µg/mL (≈ 333 µM)
[4]; ATCC 9027, 24 h
  MIC: > 2000 µg/mL
[5]; ATCC 8739, 24 h
  MIC: > 2000 µg/mL
[6]; ATCC 10231, 24 h
  MIC: > 2000 µg/mL
[7]
  MIC: > 2000 µg/mL
[8]; ATCC 6633, 24 h, in the assay text read “ATCC 6633” for “ATCC 9027”
  MBC: 120 µg/mL (≈ 333 µM)

## GENTAMICIN
[2]
  MIC: 1 µg/mL
[3]
  MIC: 1 µg/mL
[4]
  MIC: 4 µg/mL
[5]
  MIC: 4 µg/mL
[8]
  MIC: 1 µg/mL

## NYSTATIN
[6]
  MIC: 1 µg/mL
